Source: ChEMBL document CHEMBL5303300, “EUbOPEN Chemogenomics Library - Multiplex” (2023)
Values joined by “and” are separate entries in the source; they are usually repeats but may differ in a detail not shown here. Equal values may be shown once.

Legend:
Assay type in all cases: toxicity, cell-based
U2OS = test: Multiplex assay against U2OS; settings: human, number of replicates 2
Summary of the method: (§1)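 Cells were classed with CellPathfinder machine-learning gating, first as Hoechst high-intensity objects or normal cells, then (normal cells) as healthy, pyknosed or fragmented nuclei, and finally (pyknosed cells) as mitotic or apoptotic. Staining of live cells at seeding used Hoechst33342, BioTracker Green Microtubule Cytoskeleton Dye, MitoTracker Red and Annexin V Alexa Fluor 680, with imaging on a CQ1 microscope at 37°C and 5% CO2 after compound addition. Tubulin, mitochondrial-mass and membrane-permeability phenotypes are per cents of healthy-nucleus cells.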

HEK-293T = test: Multiplex assay against HEK293T; settings: human, number of replicates 2; summary of the method: as §1
Fibroblast = test: Multiplex assay against human fibroblast; settings: number of replicates 2; summary of the method: as §1
[1] = 12 h, 1 µM, compound concentration 1 uM
[2] = 12 h, 10 µM, compound concentration 10 uM
[3] = 24 h, 1 µM, compound concentration 1 uM
[4] = 24 h, 10 µM, compound concentration 10 uM
[5] = 48 h, 1 µM, compound concentration 1 uM
[6] = 48 h, 10 µM, compound concentration 10 uM

## CN(C)CCCN1c2ccccc2Sc2ccc(Cl)cc21.Cl [CHLORPROMAZINE HYDROCHLORIDE]
U2OS; [1]
  Population Healthy Nuclei (%): 42% and 81%
  Population Hoechst High Intensity Objects (%): 0%
  Population Membrane Permeable-Phenotype (%): 0% and 1%
  Population Mitochondria Different-Phenotype (%): 0% and 2%
  Population Normal (%): 100%
  Population Pyknosed Nuclei (%): 7% and 15%
  Population Tubulin-Different-Phenotype (%): 100% and 81%
U2OS; [2]
  Population Healthy Nuclei (%): 49% and 77%
  Population Hoechst High Intensity Objects (%): 0% and 1%
  Population Membrane Permeable-Phenotype (%): 6% and 3%
  Population Mitotic Cells (%): 80% and 36%
  Population Normal (%): 100% and 98%
  Population Pyknosed Nuclei (%): 8% and 17%
  Population Tubulin-Different-Phenotype (%): 36% and 42%
U2OS; [3]
  Population Healthy Nuclei (%): 53% and 88%
  Population Hoechst High Intensity Objects (%): 0%
  Population Membrane Permeable-Phenotype (%): 0% and 2%
  Population Mitochondria Different-Phenotype (%): 0% and 1%
  Population Mitotic Cells (%): 0% and 24%
  Population Normal (%): 100%
  Population Pyknosed Nuclei (%): 0% and 9%
  Population Tubulin-Different-Phenotype (%): 87% and 85%
U2OS; [4]
  Population Apoptotic (%): 63% and 64%
  Population Healthy Nuclei (%): 39% and 73%
  Population Hoechst High Intensity Objects (%): 0%
  Population Membrane Permeable-Phenotype (%): 3%
  Population Mitochondria Different-Phenotype (%): 12% and 19%
  Population Mitotic Cells (%): 36% and 35%
  Population Normal (%): 100% and 99%
  Population Pyknosed Nuclei (%): 14% and 20%
  Population Tubulin-Different-Phenotype (%): 32% and 51%
U2OS; [5]
  Population Healthy Nuclei (%): 55% and 88%
  Population Hoechst High Intensity Objects (%): 0%
  Population Normal (%): 100%
  Population Pyknosed Nuclei (%): 3% and 7%
  Population Tubulin-Different-Phenotype (%): 100% and 88%
U2OS; [6]
  Population Apoptotic (%): 92% and 74%
  Population Healthy Nuclei (%): 34% and 66%
  Population Hoechst High Intensity Objects (%): 0%
  Population Membrane Permeable-Phenotype (%): 7% and 4%
  Population Mitochondria Different-Phenotype (%): 7%
  Population Normal (%): 100% and 99%
  Population Pyknosed Nuclei (%): 16% and 24%
  Population Tubulin-Different-Phenotype (%): 51% and 55%
HEK-293T; [1]
  Population Apoptotic (%): 54% and 40%
  Population Fragmented Nuclei (%): 3% and 4%
  Population Healthy Nuclei (%): 81% and 82%
  Population Hoechst High Intensity Objects (%): 13% and 8%
  Population Membrane Permeable-Phenotype (%): 1% and 2%
  Population Mitochondria Different-Phenotype (%): 25% and 15%
  Population Mitotic Cells (%): 45% and 59%
  Population Normal (%): 86% and 91%
  Population Pyknosed Nuclei (%): 14% and 12%
  Population Tubulin-Different-Phenotype (%): 53% and 48%
  Total Cell Count: 443 and 595
HEK-293T; [2]
  Population Apoptotic (%): 55%
  Population Fragmented Nuclei (%): 1% and 2%
  Population Healthy Nuclei (%): 80% and 78%
  Population Hoechst High Intensity Objects (%): 9% and 6%
  Population Membrane Permeable-Phenotype (%): 2%
  Population Mitochondria Different-Phenotype (%): 40% and 53%
  Population Mitotic Cells (%): 44%
  Population Normal (%): 90% and 93%
  Population Pyknosed Nuclei (%): 17% and 19%
  Population Tubulin-Different-Phenotype (%): 83% and 88%
  Total Cell Count: 580 and 531
HEK-293T; [3]
  Population Apoptotic (%): 57% and 47%
  Population Fragmented Nuclei (%): 7% and 5%
  Population Healthy Nuclei (%): 80% and 88%
  Population Hoechst High Intensity Objects (%): 5% and 7%
  Population Membrane Permeable-Phenotype (%): 1%
  Population Mitochondria Different-Phenotype (%): 12% and 4%
  Population Mitotic Cells (%): 42% and 52%
  Population Normal (%): 94% and 92%
  Population Pyknosed Nuclei (%): 11% and 6%
  Population Tubulin-Different-Phenotype (%): 36% and 29%
  Total Cell Count: 621 and 951
HEK-293T; [4]
  Population Apoptotic (%): 67% and 63%
  Population Fragmented Nuclei (%): 4%
  Population Healthy Nuclei (%): 81% and 82%
  Population Hoechst High Intensity Objects (%): 6% and 9%
  Population Membrane Permeable-Phenotype (%): 1%
  Population Mitochondria Different-Phenotype (%): 46% and 48%
  Population Mitotic Cells (%): 32% and 36%
  Population Normal (%): 93% and 90%
  Population Pyknosed Nuclei (%): 14% and 13%
  Population Tubulin-Different-Phenotype (%): 86% and 82%
  Total Cell Count: 619 and 581
HEK-293T; [5]
  Population Apoptotic (%): 31% and 16%
  Population Fragmented Nuclei (%): 9% and 8%
  Population Healthy Nuclei (%): 85% and 87%
  Population Hoechst High Intensity Objects (%): 8% and 10%
  Population Membrane Permeable-Phenotype (%): 5% and 3%
  Population Mitochondria Different-Phenotype (%): 1% and 0%
  Population Mitotic Cells (%): 68% and 83%
  Population Normal (%): 91% and 89%
  Population Pyknosed Nuclei (%): 5% and 3%
  Population Tubulin-Different-Phenotype (%): 14% and 11%
  Total Cell Count: 1435 and 2116
HEK-293T; [6]
  Population Apoptotic (%): 44% and 58%
  Population Fragmented Nuclei (%): 5% and 6%
  Population Healthy Nuclei (%): 86% and 85%
  Population Hoechst High Intensity Objects (%): 9% and 10%
  Population Membrane Permeable-Phenotype (%): 4% and 6%
  Population Mitochondria Different-Phenotype (%): 8% and 12%
  Population Mitotic Cells (%): 55% and 41%
  Population Normal (%): 90% and 89%
  Population Pyknosed Nuclei (%): 8%
  Population Tubulin-Different-Phenotype (%): 64% and 60%
  Total Cell Count: 952 and 839
Fibroblast; [1]
  Population Apoptotic (%): 40% and 38%
  Population Fragmented Nuclei (%): 16% and 14%
  Population Healthy Nuclei (%): 51% and 64%
  Population Hoechst High Intensity Objects (%): 0%
  Population Membrane Permeable-Phenotype (%): 7% and 5%
  Population Mitochondria Different-Phenotype (%): 1% and 2%
  Population Mitotic Cells (%): 59% and 61%
  Population Normal (%): 100%
  Population Pyknosed Nuclei (%): 32% and 21%
  Population Tubulin-Different-Phenotype (%): 14% and 13%
  Total Cell Count: 190 and 200
Fibroblast; [2]
  Population Apoptotic (%): 52% and 41%
  Population Fragmented Nuclei (%): 15% and 22%
  Population Healthy Nuclei (%): 65% and 62%
  Population Hoechst High Intensity Objects (%): 0%
  Population Membrane Permeable-Phenotype (%): 5% and 1%
  Population Mitochondria Different-Phenotype (%): 5% and 9%
  Population Mitotic Cells (%): 47% and 58%
  Population Normal (%): 99% and 100%
  Population Pyknosed Nuclei (%): 19% and 14%
  Population Tubulin-Different-Phenotype (%): 45% and 36%
  Total Cell Count: 187 and 323
Fibroblast; [3]
  Population Apoptotic (%): 64% and 46%
  Population Fragmented Nuclei (%): 15% and 17%
  Population Healthy Nuclei (%): 58% and 66%
  Population Hoechst High Intensity Objects (%): 0%
  Population Membrane Permeable-Phenotype (%): 13% and 6%
  Population Mitochondria Different-Phenotype (%): 1% and 3%
  Population Mitotic Cells (%): 35% and 53%
  Population Normal (%): 100%
  Population Pyknosed Nuclei (%): 25% and 16%
  Population Tubulin-Different-Phenotype (%): 23% and 12%
  Total Cell Count: 206 and 196
Fibroblast; [4]
  Population Apoptotic (%): 80% and 58%
  Population Fragmented Nuclei (%): 15% and 24%
  Population Healthy Nuclei (%): 72% and 65%
  Population Hoechst High Intensity Objects (%): 1%
  Population Membrane Permeable-Phenotype (%): 2% and 1%
  Population Mitochondria Different-Phenotype (%): 16% and 15%
  Population Mitotic Cells (%): 19% and 41%
  Population Normal (%): 98%
  Population Pyknosed Nuclei (%): 11% and 10%
  Population Tubulin-Different-Phenotype (%): 49% and 42%
  Total Cell Count: 187 and 299
Fibroblast; [5]
  Population Apoptotic (%): 82% and 60%
  Population Fragmented Nuclei (%): 19% and 15%
  Population Healthy Nuclei (%): 60% and 71%
  Population Hoechst High Intensity Objects (%): 0%
  Population Membrane Permeable-Phenotype (%): 7% and 4%
  Population Mitochondria Different-Phenotype (%): 4% and 1%
  Population Mitotic Cells (%): 17% and 39%
  Population Normal (%): 99%
  Population Pyknosed Nuclei (%): 20% and 12%
  Total Cell Count: 195 and 226
Fibroblast; [6]
  Population Apoptotic (%): 73% and 90%
  Population Fragmented Nuclei (%): 23% and 32%
  Population Healthy Nuclei (%): 67% and 57%
  Population Hoechst High Intensity Objects (%): 1% and 0%
  Population Membrane Permeable-Phenotype (%): 2%
  Population Mitochondria Different-Phenotype (%): 5% and 7%
  Population Mitotic Cells (%): 26% and 9%
  Population Normal (%): 99%
  Population Pyknosed Nuclei (%): 9%
  Population Tubulin-Different-Phenotype (%): 33% and 34%
  Total Cell Count: 201 and 323
